Screening data: PubChem, several laboratories
FGF22 binding: shifts melting point of recombinant human FGF22 | recombinant FGF22 thermal shift, SYPRO orange fluorescence; percent of sucrose octasulfate shift, DMSO zero | activity (Tm shift, normalised), % at 9.99 µM | Q9HCT0 | 1.5% of 340,000 active;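 active means mean Tm shift, scaled 0 neutral to 100 positive control, at about 1.3% or above, every replicate too, limit read from the data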
Target sequence (Q9HCT0 whole entry, looked up): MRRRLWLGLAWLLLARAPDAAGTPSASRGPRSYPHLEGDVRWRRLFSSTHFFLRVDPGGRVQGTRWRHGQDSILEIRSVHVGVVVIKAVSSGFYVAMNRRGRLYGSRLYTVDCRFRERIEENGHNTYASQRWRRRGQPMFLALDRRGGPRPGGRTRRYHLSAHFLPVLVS
Efflux pump inh: blocks antifungal efflux pumps in multiplex yeast assay; S. cerevisiae Candida pump triplex, Nile Red efflux; inhibition, % at 10 µM; 0.44% of 330,000 active;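 active means plate passing quality check with inhibition over a set limit, or well fluorescence over plate mean plus 4 SD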;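 further: Nile Red retained in pooled yeast measured as flow cytometry median fluorescence; 0% = buffer negative control and 100% = Enniatin B positive control; higher means more Nile Red kept so more efflux inhibition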
ASAP1 GAP inh: inhibitors of human ASAP1 ArfGAP activity; ASAP1-stimulated ARF1 GTP hydrolysis, GDP FP detection; 0.19% of 360,000 active; Q9ULH1; inhibition, % at 16.5 µM; in the data active means inhibition above about 25%;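 further: 0% = vehicle with enzyme and substrate and 100% = no enzyme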
Target sequence (Q9ULH1 325-724 limits assumed): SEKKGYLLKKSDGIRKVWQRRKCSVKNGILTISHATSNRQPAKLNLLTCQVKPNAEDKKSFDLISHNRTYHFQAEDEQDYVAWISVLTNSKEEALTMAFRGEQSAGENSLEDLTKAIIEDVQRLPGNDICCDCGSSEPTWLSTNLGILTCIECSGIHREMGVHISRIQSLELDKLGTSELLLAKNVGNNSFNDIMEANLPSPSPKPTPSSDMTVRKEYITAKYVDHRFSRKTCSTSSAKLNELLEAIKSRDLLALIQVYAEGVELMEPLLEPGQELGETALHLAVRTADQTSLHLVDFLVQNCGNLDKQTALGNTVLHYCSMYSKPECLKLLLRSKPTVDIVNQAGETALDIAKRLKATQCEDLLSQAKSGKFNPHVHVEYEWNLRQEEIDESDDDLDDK
ARFGAP1 inhibitor: inhibitors of rat ARFGAP1. AID 651572. 0.26% of 360,000 active. inhibition, % at 16.5 µM. Arfgap1-stimulated ARF1 GTP hydrolysis, GDP FP detection;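 active means inhibition above a per-plate limit, mean inhibition of low control wells plus 3 SD, cut at about 25% in these data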;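 further: 0% = DMSO wells with enzyme and 100% = wells lacking Arfgap1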
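Assay system: Rat Arfgap1 GAP domain (His6, aa 1-136), purified enzyme | Buffer or medium: HEPES 25 mM pH 7.5, NaCl 150 mM, MgCl2, DTT | Schedule: GTP hydrolysis reaction 2 h at 25 °C | Signal: FP of antibody-bound GDP Alexa 633 tracer, ex 620/em 688 nm | Measure: Percent inhibition of Arfgap1-stimulated GTP hydrolysis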
Rtt109 Vps75: C. albicans Rtt109 histone acetyltransferase inhibition; Q5AAJ8; AID 540336; inhibition, % at 34.9 µM; purified Rtt109/Vps75, ThioGlo CoA-SH fluorescence, 4 h; 0.16% of 330,000 active;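 active means inhibition of at least 50% in every replicate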
Yeast cmpd fluor: compound fluorescence in yeast efflux pump counter-screen; 4% of 1,700 active; shares compounds with Efflux pump inh; fluorescence ratio to DMSO, % at 10 µM; S. cerevisiae AD/pABC3, flow cytometry;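 active means fluorescence ratio to DMSO above its plate's cutoff, the plate mean ratio plus 5 SD, cut at about 210% in these data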;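 further: unstained yeast with no Nile Red so the signal is compound autofluorescence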
Mdr1 pump inh: blocks the Candida albicans Mdr1 efflux pump in yeast; shares compounds with Efflux pump inh; S. cerevisiae AD/CaMDR1, Nile Red efflux, flow cytometry; inhibition, % at 10 µM; 1% of 1,700 active; AID 588518; in the data active means inhibition above about 26%;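 further: 0% = DMSO vehicle and 100% = reference inhibitor; higher means more Nile Red retained so more efflux inhibition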
CaCdr2 efflux inh: Candida Cdr2 efflux pump inhibition; Nile Red retention ratio vs DMSO, % at 10 µM; 4% of 1,700 active; shares compounds with Efflux pump inh; AID 588520; S. cerevisiae AD/CaCDR2, Nile Red retention, flow cytometry; in the data active means Nile Red retention ratio vs DMSO above about 190%;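 further: higher ratio means more blocking of Cdr2 efflux of the dye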
CaCdr1 efflux inh: blocks the Candida albicans Cdr1 efflux pump in yeast; shares compounds with Efflux pump inh; S. cerevisiae AD/CaCDR1, Nile Red efflux, flow cytometry; inhibition, % at 10 µM; 1% of 1,700 active; AID 588522;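 active means inhibition above the screen-wide mean plus twice its standard deviation, cut at about 32% in these data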
Numbers without * were called inactive; / = no result given; + = active, no number. This is a sample that favours compounds with a hit; in the whole collection about 1.9% have one here.

SMILES	FGF22 binding	Efflux pump inh	ASAP1 GAP inh	ARFGAP1 inhibitor	Rtt109 Vps75	Yeast cmpd fluor	Mdr1 pump inh	CaCdr2 efflux inh	CaCdr1 efflux inh
Cc1nc(C(=O)Nc2ccc(Cl)cc2Cl)nn1-c1cc(OC(C)C)c(Cl)cc1Cl	/	1.3*	-8	1	0	113	0	105	0
CN(C)N1C(N)=C(C#N)C(c2cccc(Cl)c2)C2=C1CCCC2=O (stereo unspecified)	0	0	-2	9	-6	/	/	/	/
O=C(NC(=O)c1ccc(F)cc1)Nc1nc(-c2cccs2)cc(C(F)(F)F)n1	0	0	-6	-6	-9	/	/	/	/
Cc1cc(NC(=O)CCC(=O)N(Cc2cccs2)C(C(=O)NC2CCCC2)c2ccccc2)no1 (stereo unspecified)	/	0	0	11	12	82	0	95	0
C/C(=N\NC(=O)C(C)Oc1ccc([N+](=O)[O-])cc1)c1ccccn1 (stereo unspecified)	/	0	10	-1	3	/	/	/	/
CN(C)N1C(N)=C(C#N)C(c2ccc3c(c2)OCO3)C2=C1CCCC2=O (stereo unspecified)	0	2.3*	-13	-4	-1	100	0	92	0
CCCCCC1C/C(=N\O)C=C(C)C1C(=O)OC (stereo unspecified)	0	1.5*	-3	12	13	99	0	103	0
CCc1cc(C(=O)OC)c(NC(=O)CCC(=O)O)s1	/	0	-14	7	-11	/	/	/	/
COc1ccc(S(=O)(=O)Nc2ccc(O)c(Sc3ncn[nH]3)c2)cc1	/	0	-1	1	2	81	0	95	0
NC(=O)c1cc(C(=O)c2cccc(Cl)c2Cl)c[nH]1	0	0	2	-4	8	/	/	/	/
CCCCCCCCCCCCCCCC[n+]1ccc(/C=N/O)cc1	0	2.0*	2	-1	-6	108	0	118	0
COCCCNc1ccc([N+](=O)[O-])cc1C(=O)Nc1cccc(C)n1	0	0	-6	-16	1	/	/	/	/
CCN1CCN(CC(O)COCc2cc(OC)c(OC)c(OC)c2)CC1 (stereo unspecified)	0	0	6	-7	0	/	/	/	/
Cc1cc(=O)oc2cc(OC(C(=O)O)c3ccccc3)ccc12 (stereo unspecified)	0	1.1*	-5	3	3	101	0	87	0
COc1ccc(S(=O)(=O)Nc2ccc3c(c2)CC(=O)N([C@@H](C)CO)C[C@@H](C)[C@H](CN(C)C(=O)Nc2ccc(F)cc2)O3)cc1	0	/	/	/	/	/	/	/	/
O=C(CSc1nc2ccc(Cl)cc2[nH]1)N1CCN(C(=O)c2ccco2)CC1	0	14*	5	-7	4	101	0	89	0
O=C(C1CCCCC1)N1C[C@@H](n2cc(C3CC3)nn2)[C@H](O)C[C@@H]1c1ccc(Cl)cc1	42	/	5	-7	/	/	/	/	/
CCOC(=O)c1sc2nc3c(SCC(=O)O)cc(C(=O)c4cc(F)ccc4O)cn3c(=O)c2c1C	1	0	8	-22	16	/	/	/	/
Cc1ccc(CN2C(=O)C(CC(C)C)Nc3ncnc(N4CCN(c5ccccc5)CC4)c32)cc1 (stereo unspecified)	0	0	0	9	-10	109	0	117	0
CCOc1ccc(CCNC(=O)Cc2ccc(NC3=NC4CS(=O)(=O)CC4S3)cc2)cc1 (stereo unspecified)	0	0.4*	-7	-2	9	88	0	90	0
CC(C)c1ccc(OCC(=O)NC2CCCC2)cc1	0	9.2*	13	14	-7	113	0	110	0
Cc1ccc(Cl)cc1N1CCN(C(=O)Cc2c(C(=O)O)[nH]c3ccccc23)CC1	0	0	0	-4	18	/	/	/	/
CCCONC(=O)Nc1ccccc1[N+](=O)[O-]	/	0	0	3	3	/	/	/	/
O=C1CC(c2ccco2)Sc2ccccc2N1 (stereo unspecified)	0	0	-18	-9	-4	100	0	112	0
NC(=S)N/N=C/c1ccc2ccccc2c1	0	8.2*	3	1	4	112	0	108	0
SMILES	FGF22 binding	Efflux pump inh	ASAP1 GAP inh	ARFGAP1 inhibitor	Rtt109 Vps75	Yeast cmpd fluor	Mdr1 pump inh	CaCdr2 efflux inh	CaCdr1 efflux inh
CC(C)(C)C(=O)N1N=C(c2cccc(NS(C)(=O)=O)c2)CC1c1cccs1 (stereo unspecified)	0	0	-1	-7	-3	/	/	/	/
COc1cc(/C=C/c2nc3ccccc3s2)cc(OC)c1O	0	0.8*	2	2	-7	81	0	85	0
Cc1sc2ncnc(SCC(=O)NC(C)C(C)C)c2c1C (stereo unspecified)	0	0.8*	17	4	20	109	0	112	0
COc1ccc(/C=N/NC(=O)c2nc(Cl)c(Cl)c(N)c2Cl)cc1COc1ccc(F)cc1F	/	1.0*	8	5	-1	106	0	114	1
CCOC(=O)c1c(C)[nH]c(C)c1C(=O)COC(=O)/C=C/c1ccc(Cl)cc1	0	8.3*	-1	4	-3	102	0	101	0
COc1cc(NC(=O)C2CCN(S(=O)(=O)c3cccs3)CC2)c(C(=O)O)cc1OC	0	/	10	-9	/	/	/	/	/
CCOc1ncccc1C(=O)Nc1ccc(OC)c(S(=O)(=O)N2CCOCC2)c1	/	/	-12	14	-4	/	/	/	/
COc1ccc(OC)c(CNn2c(-c3cccc(C)c3)nc3ccccc3c2=O)c1	/	0.7*	-5	-4	4	90	0	100	0
Cn1cc(C(c2ccccn2)c2cn(C)c3ccccc23)c2ccccc21	/	57*	-3	10	-4	88	86*	103	32*
O=C(O)c1cccc(Nc2ccncc2[N+](=O)[O-])c1	0	1.2*	5	-2	-6	95	0	112	0
Cc1ccc(OCc2nnc(SC(C)C(=O)O)n2Cc2ccccc2)cc1 (stereo unspecified)	42	0	-7	-3	-1	/	/	/	/
COc1ccc(/C(C#N)=C/c2ccccn2)cc1	0	1.4*	-2	6	2	105	0	112	0
CCCCN(C)C1=CC2=CC(=C(C#N)C#N)CCC2CC1 (stereo unspecified)	-1	5.5*	10	-4	-6	231	1	282*	1
CCn1c(=S)sc2c(=O)n(CC(=O)NC(C)CCc3ccccc3)c(C)nc21 (stereo unspecified)	0	0	5	-14	-1	/	/	/	/
C/C(=N\NC(=O)CC1(C)OCCO1)c1cccs1	/	6.5*	3	-2	-5	100	0	100	0
C/C(=N\NC(=O)c1nnn(-c2nonc2N)c1CSc1ccccc1)c1ccc2c(c1)OCO2	0	1.0*	8	4	3	105	0	119	0
